In publication PMC7644341 (Journal of natural products, 2020):
Marks after values point to notes of the source that are not given here.

Key:
[1] = test system: A549 human lung cancer cell line; test: Differential cytotoxicity
Non-enzymatic stability = assay type: physicochemical; conditions: for percent BAPC hydrolysis/cleavage (non-enzymatic) in phosphate buffer: pH 7.4, 48 h
tubulin = test: Inhibition of [3H]colchicine binding to tubulin; conditions: 1.0 μM tubulin, 5.0 μM [3H]colchicine
Method in brief: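 Incubation was 10 min at 37 °C, when control binding is about 50% complete. Bound ligand was collected on paired filters and scintillation-counted at least 18 h later. Counts were corrected for filter-bound colchicine without tubulin, and percent inhibition was calculated against no-inhibitor controls.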

[2] = biological target: T1, Rat NADPH-cytochrome P450 oxidoreductase (POR) supersomes (Rattus norvegicus, UniProt P00388); test: NADPH-cytochrome P450 oxidoreductase cleavage assay; assay type: in vitro ADME; conditions: for percent BAPC cleavage by POR: 90 min, anaerobic, 37 °C, NC = no cleavage observed
T1 sequence (P00388 1-678): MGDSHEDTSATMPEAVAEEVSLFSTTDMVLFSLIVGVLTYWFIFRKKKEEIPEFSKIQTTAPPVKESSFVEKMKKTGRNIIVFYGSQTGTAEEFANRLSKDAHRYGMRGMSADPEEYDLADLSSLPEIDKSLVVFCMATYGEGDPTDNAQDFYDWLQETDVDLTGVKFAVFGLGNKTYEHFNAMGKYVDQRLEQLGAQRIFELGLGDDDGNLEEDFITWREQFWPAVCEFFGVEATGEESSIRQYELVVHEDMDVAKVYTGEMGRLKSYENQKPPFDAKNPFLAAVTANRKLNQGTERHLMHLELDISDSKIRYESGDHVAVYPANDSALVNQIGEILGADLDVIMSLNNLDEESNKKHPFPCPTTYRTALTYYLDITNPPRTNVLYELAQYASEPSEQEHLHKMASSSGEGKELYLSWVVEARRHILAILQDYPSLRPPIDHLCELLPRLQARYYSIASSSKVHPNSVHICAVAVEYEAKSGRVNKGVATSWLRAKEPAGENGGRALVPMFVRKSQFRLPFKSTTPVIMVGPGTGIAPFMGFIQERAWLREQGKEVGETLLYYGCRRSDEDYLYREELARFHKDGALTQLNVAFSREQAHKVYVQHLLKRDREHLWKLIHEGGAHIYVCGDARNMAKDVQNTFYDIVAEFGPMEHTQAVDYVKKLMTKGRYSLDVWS

[3] = test system: orthotopic 4T1-luc breast tumors; test: In vivo dynamic bioluminescence imaging; design: species or system BALB/c mice; conditions: 180 mg/kg IP single dose
Method in brief: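 Cells: 4T1-luc, firefly luciferase-expressing, grown in RPMI1640 with 10% FBS. 10⁶ cells in PBS with 30% Matrigel were implanted into the left upper ventral mammary fat pad of female BALB/cJ mice and grown 11 days to 10–12 mm. Baseline BLI was taken under 2% isoflurane after SC D-luciferin (120 mg/kg). Then a single IP dose of test compound was given (180 mg/kg in DPS, n=3), with vehicle and combretastatin A-4 phosphate (120 mg/kg) controls. Imaging (~20 min) was repeated at 4, 24 and 48 h with fresh luciferin, comparing area under the light-emission curve.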

4T1-luc tumors = test: H&E histology of harvested tumors; assay type: in vivo, BALB/c mice; conditions: 180 mg/kg IP
Method in brief: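 4T1-luc orthotopic mammary fat pad tumors in female BALB/cJ mice were dosed once IP with test compound (180 mg/kg in DPS vehicle). Tumors were harvested at 72 h, or after further imaging at 96 h, when survivors were killed by cervical dislocation under isoflurane. They were stained with hematoxylin and eosin. Each tumor's histology was matched to its BLI response.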

Br.O=[N+]([O-])c1nccn1CC(O)CNCCBr (centres unmarked) [RB6145]
hypoxia cytotoxicity ratio (HCR) ([1]; A549, GI50 oxic versus anoxic, drug removal step omitted): >3.7

Nc1n[n+]([O-])c2ccccc2[n+]1[O-] [Tirapazamine]
hypoxia cytotoxicity ratio (HCR) ([1]; assays in which drug was washed out after 4 h): > 62

COc1cc(/C=C\c2ccc(OC)c3c2OC(c2ccc([N+](=O)[O-])s2)O3)cc(OC)c1OC (centres unmarked) [compound 35, (Z)-4-Methoxy-2-(5-nitrothiophen-2-yl)-7-(3,4,5-trimethoxystyryl)-benzo[d][1,3]dioxole]
percent BAPC hydrolysis/cleavage (non-enzymatic) in phosphate buffer (Non-enzymatic stability): 0%

COc1cc(/C=C\c2ccc(OC)c3c2OC(C)(c2ccc([N+](=O)[O-])s2)O3)cc(OC)c1OC (centres unmarked) [compound 36, (Z)-4-Methoxy-2-methyl-2-(5-nitrothiophen-2-yl)-7-(3,4,5-trimethoxystyryl)-benzo[d][1,3]dioxole]
percent BAPC hydrolysis/cleavage (non-enzymatic) in phosphate buffer (Non-enzymatic stability): 0%

COc1ccc(/C=C\c2cc(OC)c(OC)c(OC)c2)c(OCc2ccc([N+](=O)[O-])s2)c1O [compound 37, (Z)-6-Methoxy-2-((5-nitrothiophen-2-yl)methoxy)-3-(3,4,5-trimethoxystyryl)phenol]
percent BAPC hydrolysis/cleavage (non-enzymatic) in phosphate buffer (Non-enzymatic stability): 0^b %

COc1ccc(/C=C\c2cc(OC)c(OC)c(OC)c2)c(OC(C)c2ccc([N+](=O)[O-])s2)c1O (centres unmarked) [compound 38, (Z)-6-Methoxy-2-(1-(5-nitrothiophen-2-yl)ethoxy)-3-(3,4,5-trimethoxystyryl)phenol]
percent BAPC hydrolysis/cleavage (non-enzymatic) in phosphate buffer (Non-enzymatic stability): 0.5^c %

COc1cc(/C=C\c2ccc(OC)c(OCc3ccc([N+](=O)[O-])s3)c2O)cc(OC)c1OC [compound 39, (Z)-3-Methoxy-2-((5-nitrothiophen-2-yl)methoxy)-6-(3,4,5-trimethoxystyryl)phenol]
percent BAPC hydrolysis/cleavage (non-enzymatic) in phosphate buffer (Non-enzymatic stability): 0^b %

COc1cc(/C=C\c2ccc(OC)c(OC(C)c3ccc([N+](=O)[O-])s3)c2O)cc(OC)c1OC (centres unmarked) [compound 40, (Z)-3-Methoxy-2-(1-(5-nitrothiophen-2-yl)ethoxy)-6-(3,4,5-trimethoxystyryl)phenol]
percent BAPC hydrolysis/cleavage (non-enzymatic) in phosphate buffer (Non-enzymatic stability): 0^c %

COc1ccc(/C=C\c2cc(OC)c(OC)c(OC)c2)c(OC(C)(C)c2ccc([N+](=O)[O-])s2)c1O [compound 41, (Z)-6-Methoxy-2-((2-(5-nitrothiophen-2-yl)propan-2-yl)oxy)-3-(3,4,5-trimethoxystyryl)phenol]
spontaneous hydrolysis in pH 7.4 buffer (Non-enzymatic stability; first 150 min): no apparent spontaneous hydrolysis | hydrolysis in pH 7.4 buffer (Non-enzymatic stability; incubated 24–48 h): mostly hydrolyzed | percent BAPC hydrolysis/cleavage (non-enzymatic) in phosphate buffer (Non-enzymatic stability): 100%

COc1ccc(/C=C\c2cc(OC)c(OC)c(OC)c2)cc1O [compound 42, combretastatin A-4]
inhibition of colchicine binding % inhibition ± SD (tubulin; compound at 1 μM): 84±2% | inhibition of colchicine binding % inhibition ± SD (tubulin; compound at 5 μM): 97±0.7%

COc1ccc(/C=C\c2cc(OC)c(OC)c(OC)c2)cc1OC(C)(C)c1ccc([N+](=O)[O-])s1 [compound 45, (Z)-2-(2-(2-Methoxy-5-(3,4,5-trimethoxystyryl)phenoxy)propan-2-yl)-5-nitrothiophene]
percent BAPC cleavage by POR [2]: 25% | cleavage by POR supersomes ([2]; 24 h, anaerobic conditions): Complete cleavage | stability in phosphate buffer (Non-enzymatic stability; pH 7.4, 24 h): stable | decrease in light emission (BLI) ([3]; 4 h, two of three mice): > 80% | depression of light emission (BLI) ([3]; 24 h, the two responding tumors): > 75% | light emission (BLI) recovery ([3]; by 48 h, the two responding tumors): substantial recovery | tumor necrosis (H&E) (4T1-luc tumors; BLI-unresponsive tumor): 47% | tumor necrosis (H&E) (4T1-luc tumors; tumor showing a strong BLI signal response): 55%

(Z)-3-Methoxy-2-(2-(5-nitrothiophen-2-yl)propoxy)-6-(3,4,5-trimethoxystyryl)-phenyl-4-methylbenzenesulfonate [compound 23]
percent BAPC cleavage by POR [2]: 13.5% | percent BAPC hydrolysis/cleavage (non-enzymatic) in phosphate buffer (Non-enzymatic stability): 0.84%
